The list is not random: actives were taken first. Their share in the collection is about 1.9%.
SR-BI HDL uptake = mouse SR-BI HDL lipid transfer inhibition. Q61009. ldlA[mSR-BI] CHO cells, DiI-HDL uptake fluorescence, 3 h. inhibition, % at 12.5 µM. actives 0.96% (n = 320,000);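 active means mean replicate inhibition of at least 70% and a set share of replicates each scoring 70 or more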
Target sequence (Q61009 whole entry, looked up): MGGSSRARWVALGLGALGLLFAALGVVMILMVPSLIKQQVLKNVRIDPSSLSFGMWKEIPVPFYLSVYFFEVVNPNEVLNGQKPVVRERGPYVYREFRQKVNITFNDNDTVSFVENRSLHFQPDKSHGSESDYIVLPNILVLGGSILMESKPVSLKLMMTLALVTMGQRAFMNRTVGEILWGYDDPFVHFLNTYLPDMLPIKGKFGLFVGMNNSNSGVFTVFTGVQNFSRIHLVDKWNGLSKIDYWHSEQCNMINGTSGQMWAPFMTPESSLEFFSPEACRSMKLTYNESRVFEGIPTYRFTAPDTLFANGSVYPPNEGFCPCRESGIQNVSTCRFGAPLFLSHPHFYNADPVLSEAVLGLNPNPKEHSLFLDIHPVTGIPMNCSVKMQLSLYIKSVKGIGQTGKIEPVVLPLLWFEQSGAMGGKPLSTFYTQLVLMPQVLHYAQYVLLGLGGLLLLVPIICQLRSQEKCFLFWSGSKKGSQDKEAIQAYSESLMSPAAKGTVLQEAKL
Neddyl block = cullin neddylation inhibition. inhibition, % at 25 µM. actives 0.58% (n = 360,000). TR-FRET cullin neddylation, biochemical; in the data active means inhibition above about 36%
UBC13 inh = human UBC13 polyubiquitination inhibition. P61088. UBC13 polyubiquitin chain formation, TR-FRET. inhibition, % at 20 µM. actives 0.47% (n = 330,000); in the data active means inhibition above about 45%, passing the limit was not always enough
Target sequence (P61088 whole entry, looked up): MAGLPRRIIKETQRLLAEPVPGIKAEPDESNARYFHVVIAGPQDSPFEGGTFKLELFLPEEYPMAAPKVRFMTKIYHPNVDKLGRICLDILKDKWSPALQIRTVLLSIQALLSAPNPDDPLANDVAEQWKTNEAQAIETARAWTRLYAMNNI
SR-BI DiI-HDL act = activators of SR-BI mediated HDL lipid uptake. CHO ldlA[mSR-BI] cells, DiI-HDL uptake fluorescence, 3 h; 100 = double the neutral-control signal. activation, % at 12.5 µM. actives 0.096% (n = 320,000). AID 504775;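 active means mean replicate activation of at least 60% and every replicate at or above 60%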
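material = CHO ldlA[mSR-BI] cells | medium = Ham's F12 with 0.5% BSA, HEPES 25 mM, pH 7.4 | reagent = fluorescent DiI-HDL, 10 µg/mL final | compound dosing = single-point compound dose | incubation = 3 h, 37 °C | measured by = bottom-read fluorescence, 550/595 nm | measure = HDL uptake via cellular fluorescence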
Each line names hits and unclear results; the compound was inactive in the other large screens.

COc1ccc(-c2cn3c(C)c(C(=O)Nc4cc(NC(C)=O)ccc4OC)sc3n2)cc1	SR-BI HDL uptake 75 (not shown: Neddyl block)
CCOc1cc(C)ccc1OCc1nnc(SCC(=O)c2cccc([N+](=O)[O-])c2)n1CC	SR-BI HDL uptake 88
O=C(Nc1cc(S(=O)(=O)N2CCCCC2)ccc1N1CCCCC1)c1ccncc1	none (no result: SR-BI HDL uptake, SR-BI DiI-HDL act)
Cc1cc(NC(=O)c2cc(-c3ccc(C)s3)nc3ccccc23)no1	none (not shown: Neddyl block)
COc1ccc(OC)c(-c2cc(C(=O)Nc3c(C)nn(Cc4ccccc4)c3C)no2)c1	none
COc1cc(OC)cc(C(=O)Nc2nc(CC(=O)NCc3ccccc3OC)cs2)c1	SR-BI HDL uptake 70
Cc1ccccc1C(=O)NCC(=O)OC1CCCCC1=O (stereo not given)	none
CC(C)C[C@@H](CN1CCCC1CN1C(=S)NC[C@@H]1Cc1ccc(O)cc1)N1C[C@H](Cc2ccc(O)cc2)N(CC2CCCCC2)C1=S (stereo not given in full)	SR-BI DiI-HDL act 76 (no result: UBC13 inh)
CC(Oc1ccc2c3c(c(=O)oc2c1)CCCC3)C(=O)NCc1cccnc1 (stereo not given)	none (not shown: Neddyl block)
O=C(NC(=S)NNC(=O)c1ccccc1O)c1ccc(F)cc1	SR-BI HDL uptake 125
CCN(CC(=O)Nc1ccccc1C(F)(F)F)C(=O)c1ccc2[nH]c3c(c2c1)CC(C)CC3 (stereo not given)	none
NC(=S)N/N=C1\CCSc2ccc(Cl)cc21	SR-BI HDL uptake 81
CCOC(=O)[C@]12CCCC=C1N(Cc1ccccc1)C(=O)[C@H](CC(=O)N1CCOCC1)C2	none (no result: SR-BI HDL uptake, UBC13 inh, SR-BI DiI-HDL act)
O=C(NCC1COc2ccccc2O1)c1cccc(S(=O)(=O)N2CCN(c3ccccc3)CC2)c1 (stereo not given)	none
CCN(CC)CCCNC(=O)C1CCN(c2ncnc3c2sc2cccc(F)c23)CC1	none
CC(OC(=O)c1nccnc1N)C(=O)Nc1ccc(S(=O)(=O)N2CCCC2)cc1 (stereo not given)	none (not shown: Neddyl block)
CN(C)CCCN(C(=O)c1ccc(S(=O)(=O)N2CCOCC2)cc1)c1nc2cc3c(cc2s1)OCO3	none
COC(=O)Cc1[nH]c(=S)[nH]c1C(=O)OC	none
CCOc1cc2c(C#N)c(N3CCCCC3)nc(N)c2c(N)n1	none
CCCSc1ccc([C@@H]2[C@@H]3C(=O)N(C)C(=O)[C@@H]3[C@]3(C(=O)OC)CCCCN23)cc1OC	none
C=CC(=O)Nc1cccc(Oc2ccnc3[nH]ccc23)c1	Neddyl block 38 (no result: UBC13 inh)
O=C(NNC(=O)c1ccccc1F)C1=NN(c2ccccc2)C(=O)CC1	none
Cc1ccc(SCCc2cc[n+](CC(=O)c3ccccc3)cc2)cc1	none
O=C(N/N=C/c1cccn1-c1ccc([N+](=O)[O-])cc1)c1cccnc1	SR-BI HDL uptake 89
Cc1ccc(CNC(=O)c2cc3c(-c4ccc(Cl)cc4)nn(C)c3s2)o1	SR-BI HDL uptake 76
COc1ccc(-c2cc3cc(OC)c(OC)cc3cn2)cc1	SR-BI HDL uptake 79.1 (not shown: Neddyl block)
Cc1c(C(=O)Nc2cccc([N+](=O)[O-])c2)csc1-c1ccccc1	SR-BI HDL uptake 89
COC(=O)c1c(NC(=O)C(=O)NCC2CCCO2)sc2c1CC(C)(C)OC2 (stereo not given)	none
O=C(NNC(=O)c1cc(Cl)ccc1O)c1cccs1	SR-BI HDL uptake 89
COCC(=O)Nc1ccc2c(c1)[C@@H]1C[C@H](CC(=O)OC)O[C@H](CO)[C@@H]1O2	none (no result: SR-BI HDL uptake, UBC13 inh, SR-BI DiI-HDL act)
CCn1c(COc2ccccc2)nnc1SCC(=O)c1cccc([N+](=O)[O-])c1	none
N=C1/C(=C/c2cccn2CCOc2ccccc2)C(=O)N=C2SC=C(c3ccccc3)N12	SR-BI HDL uptake 75
CN(Cc1ccccc1)C(=O)c1cccc(NC(=O)Cc2ccc(NC(=O)C3CCN(C(=O)C4CCC4)CC3)cc2)c1	SR-BI HDL uptake 92 (no result: UBC13 inh)
Cc1ccccc1N(C(=O)c1snc(C(N)=O)c1N)C(C)C(=O)NC1CCCCC1 (stereo not given)	SR-BI HDL uptake 83 (not shown: Neddyl block)
CC1(C)c2[nH]c3ccccc3c2C[C@H]2C(=O)N(Cc3cccc(F)c3)C(=O)N21	none
CCOCCn1c(C)c(C(=O)OCC)c2cc(O)c3ccccc3c21	SR-BI HDL uptake 73
Cc1ccc(-c2cc(C(=O)N/N=C\c3cnn(C)c3C)c3ccccc3n2)cc1C	SR-BI HDL uptake 96
NC(=O)c1ccc(-n2nc(C(F)(F)F)c3c2CCCC3)cc1	none
CCn1c(C)c(C)c2cc(C(=O)NCCN3CCCCCC3)ccc21	SR-BI HDL uptake 75
CC(=O)Nc1ccc(NC(=O)CSc2ncc(C(=O)Nc3ccccc3)c(=O)n2C)cc1	UBC13 inh 69.3
COC(=O)[C@]1(CC(C)C)N[C@H](c2ccc(SC3CCCCC3)c(OC)c2)[C@@H]2C(=O)N(C)C(=O)[C@@H]21	SR-BI HDL uptake 75
O=C(N/N=C/c1ccccn1)c1cc(-c2ccc(Cl)cc2)nc2ccccc12	SR-BI HDL uptake 107
CCn1c2ccccc2c2cc(NC(=O)c3cc(OC)cc(OC)c3)ccc21	SR-BI HDL uptake 77
CCOC(=O)C1CCCN(C(=O)c2cc(-c3ccc(F)cc3)nc3ccccc23)C1 (stereo not given)	SR-BI HDL uptake 70
CC(C)Oc1ccc(C(=O)Nc2ccc(NC(=O)c3ccco3)c(Cl)c2)cc1	SR-BI HDL uptake 79 (not shown: Neddyl block, SR-BI DiI-HDL act)
CCOc1ccc(CCN2C(=O)C(=O)N([C@@H](Cc3ccc(O)cc3)CN3CCC[C@@H]3CN3C(=O)C(=O)NC[C@@H]3Cc3ccccc3)C[C@@H]2Cc2ccccc2)cc1	none (no result: UBC13 inh)
COc1ccc(-c2oc3ccc(-c4ccc5c(c4)OCO5)cc3c2C#CC2(O)CCCCC2)cc1	SR-BI HDL uptake 84
COc1cc(OC)cc(C(=O)Nc2nc(CC(=O)NCCc3ccccc3)cs2)c1	SR-BI HDL uptake 81
Cc1ccnc(NC(=O)c2cc(-c3ccc(Cl)s3)nc3ccccc23)c1	UBC13 inh inconclusive
CCn1c(CC(=O)Nc2ccccc2F)nnc1SCC(=O)NC1CCCC1	none (no result: SR-BI HDL uptake, SR-BI DiI-HDL act)
CCOC(=O)c1oc2ccccc2c1NC(=O)c1cccc(OC)c1	none
CCCCC(=O)Nc1nc(C)c(-c2csc(Nc3cc(OC)ccc3OC)n2)s1	SR-BI HDL uptake 83
Cc1nc2ccc(C(=O)Nc3cccc([N+](=O)[O-])c3)cc2s1	SR-BI HDL uptake 74
O=[N+]([O-])c1ccccc1N/N=C/c1c[nH]c2ccccc12	SR-BI HDL uptake 110
CCc1cc(C(=O)N2CCCc3ccccc32)sc1C	none
COc1cc(NC(=O)c2ccccc2)c(OC)cc1Cl	SR-BI HDL uptake 86
O=[N+]([O-])c1ccc(NC(c2ccccc2)c2ccc3cccnc3c2O)cc1 (stereo not given)	SR-BI HDL uptake 80.5 (no result: UBC13 inh)
CCC(C)Sc1ccc([C@H]2N[C@@](CC(C)C)(C(=O)OC)[C@H]3C(=O)N(C)C(=O)[C@@H]23)cc1 (stereo not given in full)	SR-BI HDL uptake 79
CC1(C(=O)Nc2ccc3c(c2)OCCO3)CCC(=O)N1CCOc1ccccc1 (stereo not given)	none (no result: SR-BI HDL uptake, UBC13 inh, SR-BI DiI-HDL act)
Cc1ccc(N=c2oc3cc(O)ccc3cc2C(N)=O)cc1	Neddyl block 48 (no result: SR-BI DiI-HDL act)
